Data as given in paper PMC11564562 (Scientific Reports, 2024).

Columns and labels:
HeLa cells = test: MTT cytotoxicity assay, HeLa; type: cell-based; conditions: Homo sapiens, 72 h, read-out: IC50 cytotoxicity against HeLa cells
In short: (§1)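 MTT assay: cells cultured at 37 °C in 5% CO2 with 10% FBS and penicillin/streptomycin, HeLa in DMEM and MCF-7 in RPMI 1640. Seeded at 5,000 cells/well and left to adhere 24 h, then exposed 72 h to 0.1, 1, 10 and 100 µM test compound, diluted from 10 mM DMSO stocks in medium. MTT (5 mg/mL) added for 3 h, formazan dissolved in DMSO, absorbance read. Blank-corrected % survival taken relative to untreated cells; IC50 calculated; mean ± SD, n = 3; doxorubicin as positive control.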

[1] = tested on: MCF-7 breast cancer cells; test: MTT cytotoxicity assay, MCF-7; type: cell-based; conditions: Homo sapiens, MCF7, 72 h, read-out: IC50 cytotoxicity against MCF-7 cells
In short: as §1

[2] = tested on: Hsp90 protein level in MCF-7 cells; test: Hsp90 protein level assay; type: cell-based, human; conditions: 10 µM, control (untreated) cells 5.54 ng/mL
In short: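 Sandwich ELISA kit quantifying intracellular Hsp90 in MCF-7 cells against untreated cells. Standards and samples incubated 2 h at 37 °C, then biotinylated antibody 1 h at 37 °C, three washes, HRP-avidin 1 h at 37 °C, washes, TMB 15–30 min at 37 °C. Stop solution added and absorbance read at 450 nm. Experiment run in triplicate (n = 3); significance set at p < 0.05.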

Compound	IC50 (HeLa cells) [µM]	IC50 [1] [µM]	Hsp90 protein level after treatment [2] [ng/mL]
COc1ccc(-c2noc(NC(=O)c3ccc(Cl)cc3)c2C#N)c(OC)c1 [compound 3, N-(4-cyano-3-(2,4-dimethoxyphenyl)isoxazol-5-yl)-4-chlorobenzamide]	3.61	68.3	–
COc1ccc(-c2noc(NC(=O)c3ccc(F)cc3)c2C#N)c(OC)c1 [compound 8, N-(4-cyano-3(2,4-dimethoxyphenyl)isoxazol-5-yl)-4-fluorobenzamide]	31.9	54.1	–
COc1ccc(-c2noc(N)c2C#N)c(OC)c1 [compound 1, 5-amino-(2,4-dimethoxyphenyl) isoxazole-4-carbonitrile]	7.91	0.31	4.85
COc1ccc(-c2noc(NC(=O)c3ccc(C(F)(F)F)cc3)c2C#N)c(OC)c1 [compound 4, N-(4-cyano-3-(2,4-dimethoxyphenyl)isoxazol-5-yl)-4-(trifluoromethyl)benzamide]	19.4	50.6	2.81
C=CCNC1=C2C[C@@H](C)C[C@H](OC)[C@H](O)[C@@H](C)/C=C(\C)[C@H](OC(N)=O)[C@@H](OC)/C=C\C=C(/C)C(=O)NC(=CC1=O)C2=O [17-AAG, Tanespimycin, reference compound]	–	0.1	–
COc1ccc(-c2noc(NC(=O)c3ccccc3)c2C#N)c(OC)c1 [compound 2, N-(4-cyano-3(2,4-dimethoxyphenyl)isoxazol-5-yl) benzamide]	> 100	≥ 100	–
